According to ChEMBL document CHEMBL4411272, “Design, synthesis and biological evaluation of AZD9291 derivatives as selective and potent EGFRL858R/T790M inhibitors” (Eur J Med Chem, 2019):
Active and inactive are the calls of the source. The rule behind the calls is not given here.

Key:
[1] = target: Epidermal growth factor receptor (Homo sapiens, UniProt P00533, L858R/T790M); test: Inhibition of EGFR T790M/L858R double mutant (unknown origin) using substrate-biotin by ELISA-based mobility shift assay
Epidermal growth factor receptor (Homo sapiens, UniProt P00533, L858R/T790M), sequence (P00533 25-1210 T790M/L858R limits assumed): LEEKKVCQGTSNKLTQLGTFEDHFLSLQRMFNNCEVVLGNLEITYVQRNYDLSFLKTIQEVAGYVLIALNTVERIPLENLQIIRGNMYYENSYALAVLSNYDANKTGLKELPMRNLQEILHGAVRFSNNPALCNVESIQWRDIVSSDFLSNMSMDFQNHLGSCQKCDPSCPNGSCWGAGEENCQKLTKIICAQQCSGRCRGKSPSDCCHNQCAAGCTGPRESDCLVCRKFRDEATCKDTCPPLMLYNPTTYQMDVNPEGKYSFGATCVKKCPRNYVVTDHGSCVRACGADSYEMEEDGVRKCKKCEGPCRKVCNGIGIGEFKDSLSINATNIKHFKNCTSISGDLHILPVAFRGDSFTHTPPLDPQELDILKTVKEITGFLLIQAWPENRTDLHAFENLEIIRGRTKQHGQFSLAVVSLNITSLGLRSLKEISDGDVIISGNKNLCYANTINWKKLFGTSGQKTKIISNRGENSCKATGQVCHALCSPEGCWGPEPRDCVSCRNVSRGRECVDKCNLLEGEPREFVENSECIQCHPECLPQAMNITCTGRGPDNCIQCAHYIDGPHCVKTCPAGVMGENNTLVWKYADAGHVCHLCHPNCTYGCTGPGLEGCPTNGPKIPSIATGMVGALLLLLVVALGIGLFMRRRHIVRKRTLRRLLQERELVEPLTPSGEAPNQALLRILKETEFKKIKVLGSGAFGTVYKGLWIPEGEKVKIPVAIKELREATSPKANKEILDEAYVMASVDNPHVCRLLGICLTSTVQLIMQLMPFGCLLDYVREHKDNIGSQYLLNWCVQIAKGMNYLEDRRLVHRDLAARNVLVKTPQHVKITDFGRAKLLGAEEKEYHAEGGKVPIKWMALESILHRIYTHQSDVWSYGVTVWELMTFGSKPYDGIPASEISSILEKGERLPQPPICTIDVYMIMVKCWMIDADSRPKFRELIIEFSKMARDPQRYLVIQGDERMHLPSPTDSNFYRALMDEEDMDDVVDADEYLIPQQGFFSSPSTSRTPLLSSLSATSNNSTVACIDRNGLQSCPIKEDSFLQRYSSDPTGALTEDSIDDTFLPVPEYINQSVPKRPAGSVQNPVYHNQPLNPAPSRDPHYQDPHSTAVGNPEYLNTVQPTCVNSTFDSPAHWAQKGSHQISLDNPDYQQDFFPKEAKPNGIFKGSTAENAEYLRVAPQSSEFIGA

A549 [2] = test: Cell cycle arrest in human A549 cells assessed as accumulation of cells at S phase at 0.36 uM after 24 hrs by propidium iodide staining-based flow cytometric analysis (reference value: 32.13%); type: functional
In short: (§1)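 A549 cells seeded at 1×10^5 per well, grown 24 h, then treated 24 h with vehicle (0.1% DMSO) or compound at several concentrations. Cells fixed in ice-cold 70% ethanol at 4 °C for 12 h, washed in PBS, treated with 1 mg/mL RNase for 30 min at 37 °C, stained with propidium iodide 30 min in the dark. DNA content measured by flow cytometry.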

A549 [3] = test: Cell cycle arrest in human A549 cells assessed as accumulation of cells at G0/G1 phase at 0.36 uM after 24 hrs by propidium iodide staining-based flow cytometric analysis (reference value: 65.22%); type: functional; in short: as §1
NCI-H1975 [4] = test: Induction of apoptosis in human NCI-H1975 assessed as induction of chromatin shrinkage at 0.25 uM by acridine orange staining-based fluorescence assay; type: functional, cell-based
In short: (§2)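 H1975 cells stained with acridine orange after treatment, alongside an untreated control group. Cell and chromatin morphology assessed by fluorescence imaging.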

A549 [5] = test: Cell cycle arrest in human A549 cells assessed as accumulation of cells at S phase at 1.80 uM after 24 hrs by propidium iodide staining-based flow cytometric analysis (reference value: 32.13%); type: functional; in short: as §1
NCI-H1975 [6] = test: Antiproliferative activity against human NCI-H1975 cells after 72 hrs by MTT assay; type: functional, cell-based; details: NCI-H1975, 72 h
In short: (§3)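 MTT assay; cells grown as monolayers in DMEM or RPMI1640 with 10% FBS at 37 °C, 5% CO2 for 24 h, then compound added for 72 h. MTT at 5 μg/mL for 4 h at 37 °C, formazan dissolved in DMSO, absorbance read at 492 nm with 630 nm reference. Each compound tested three times per line; IC50 from averaged determinations.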

A549 [7] = test: Cell cycle arrest in human A549 cells assessed as accumulation of cells at G2/M phase at 0.36 uM after 24 hrs by propidium iodide staining-based flow cytometric analysis (reference value: 2.65%); type: functional; in short: as §1
A549 [8] = test: Cell cycle arrest in human A549 cells assessed as accumulation at G2/M phase after 24 hrs by propidium iodide staining-based flow cytometric analysis; type: functional; in short: as §1
HepG2 = test: Antiproliferative activity against human HepG2 cells after 72 hrs by MTT assay; type: functional, cell-based; details: HepG2, 72 h
In short: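 MTT assay; cells grown as monolayers in DMEM or RPMI1640 with 10% FBS at 37 °C, 5% CO2 for 24 h, then compound added for 72 h. Each compound tested three times per line; IC50 from averaged determinations.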

NCI-H1975 [9] = test: Induction of apoptosis in human NCI-H1975 assessed as induction of cell structure destruction at 0.25 uM by H33342 staining-based inverted fluorescence microscopic analysis; type: functional
In short: (§4)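 H1975 cells stained with Hoechst 33342 after treatment, alongside an untreated control. Nuclear blue fluorescence, dye uptake, chromatin condensation and cell structure viewed under an inverted fluorescence microscope.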

[10] = target: Epidermal growth factor receptor (Homo sapiens, UniProt P00533); test: Inhibition of wild-type EGFR (unknown origin) using substrate-biotin by ELISA-based mobility shift assay
Epidermal growth factor receptor (Homo sapiens, UniProt P00533), sequence (P00533 whole entry): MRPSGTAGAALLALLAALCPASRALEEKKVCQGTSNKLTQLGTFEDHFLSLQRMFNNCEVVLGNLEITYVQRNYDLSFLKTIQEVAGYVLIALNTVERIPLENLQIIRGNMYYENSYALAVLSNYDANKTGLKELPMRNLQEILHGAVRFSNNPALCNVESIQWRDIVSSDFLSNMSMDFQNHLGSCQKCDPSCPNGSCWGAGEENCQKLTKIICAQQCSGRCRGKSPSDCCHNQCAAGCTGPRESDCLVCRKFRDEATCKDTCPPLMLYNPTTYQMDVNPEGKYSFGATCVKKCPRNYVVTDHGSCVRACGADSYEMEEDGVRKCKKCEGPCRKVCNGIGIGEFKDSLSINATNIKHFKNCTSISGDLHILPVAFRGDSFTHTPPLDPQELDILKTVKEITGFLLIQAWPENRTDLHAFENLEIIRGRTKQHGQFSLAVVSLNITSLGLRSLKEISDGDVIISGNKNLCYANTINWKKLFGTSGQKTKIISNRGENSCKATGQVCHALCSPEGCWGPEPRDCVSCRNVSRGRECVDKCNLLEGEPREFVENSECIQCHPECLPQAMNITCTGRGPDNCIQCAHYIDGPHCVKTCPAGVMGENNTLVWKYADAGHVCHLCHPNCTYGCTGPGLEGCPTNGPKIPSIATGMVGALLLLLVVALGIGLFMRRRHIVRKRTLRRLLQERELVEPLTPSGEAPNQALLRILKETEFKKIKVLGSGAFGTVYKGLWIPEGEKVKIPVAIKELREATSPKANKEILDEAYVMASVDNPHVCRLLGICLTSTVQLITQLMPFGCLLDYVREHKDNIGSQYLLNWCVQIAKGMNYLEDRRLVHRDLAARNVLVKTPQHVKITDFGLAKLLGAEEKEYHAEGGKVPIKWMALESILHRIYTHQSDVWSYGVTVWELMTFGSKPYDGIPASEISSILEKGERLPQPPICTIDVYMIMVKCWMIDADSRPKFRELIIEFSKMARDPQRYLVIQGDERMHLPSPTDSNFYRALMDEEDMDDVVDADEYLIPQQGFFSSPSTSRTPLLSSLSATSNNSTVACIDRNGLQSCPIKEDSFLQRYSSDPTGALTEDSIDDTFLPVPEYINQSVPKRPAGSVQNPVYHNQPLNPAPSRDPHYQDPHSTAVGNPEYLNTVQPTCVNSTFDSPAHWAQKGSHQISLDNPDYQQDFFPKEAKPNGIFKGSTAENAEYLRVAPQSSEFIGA

NCI-H1975 [11] = test: Induction of apoptosis in human NCI-H1975 assessed as formation of cells with sharp edge at 0.25 uM by acridine orange staining-based fluorescence assay; type: functional, cell-based; in short: as §2
A549 [12] = test: Antiproliferative activity against human A549 cells after 72 hrs by MTT assay; type: functional, cell-based; details: A549, 72 h; in short: as §3
A549 [13] = test: Cell cycle arrest in human A549 cells assessed as accumulation of cells at G0/G1 phase at 1.80 uM after 24 hrs by propidium iodide staining-based flow cytometric analysis (reference value: 65.22%); type: functional; in short: as §1
A549 [14] = test: Cell cycle arrest in human A549 cells assessed as accumulation of cells at G2/M phase at 0.72 uM after 24 hrs by propidium iodide staining-based flow cytometric analysis (reference value: 2.65%); type: functional; in short: as §1
NCI-H1975 [15] = test: Induction of apoptosis in human NCI-H1975 assessed as induction of membrane damage at 0.25 uM by H33342 staining-based inverted fluorescence microscopic analysis; type: functional, cell-based; in short: as §4
A549 [16] = test: Cell cycle arrest in human A549 cells assessed as accumulation of cells at S phase at 0.72 uM after 24 hrs by propidium iodide staining-based flow cytometric analysis (reference value: 32.13%); type: functional; in short: as §1
Homo sapiens = species on record: Homo sapiens; test: Selectivity ratio of IC50 for wild-type EGFR (unknown origin) to IC50 for EGFR T790M/L858R double mutant (unknown origin)
A549 [17] = test: Cell cycle arrest in human A549 cells assessed as accumulation of cells at G0/G1 phase at 0.72 uM after 24 hrs by propidium iodide staining-based flow cytometric analysis (reference value: 65.22%); type: functional; in short: as §1
NCI-H1975 [18] = test: Induction of apoptosis in human NCI-H1975 assessed as induction of chromatin shrinkage at 0.25 uM by H33342 staining-based inverted fluorescence microscopic analysis; type: functional, cell-based; in short: as §4
A549 [19] = test: Cell cycle arrest in human A549 cells assessed as accumulation of cells at G2/M phase at 1.80 uM after 24 hrs by propidium iodide staining-based flow cytometric analysis (reference value: 2.65%); type: functional; in short: as §1
NCI-H1975 [20] = test: Induction of apoptosis in human NCI-H1975 at 0.25 uM by acridine orange staining-based fluorescence assay; type: functional, cell-based; in short: as §2

IC50 [1]: 8 nM | IC50 (NCI-H1975 [6]): 254 nM | IC50 (HepG2): 365 nM | IC50 [10]: 1530 nM | IC50 (A549 [12]): 329 nM | Ratio IC50 (Homo sapiens): 191
Compound: CCC/C=C\C(=O)Nc1cc(Nc2nc(C)cc(-c3cn(C)c4ccccc34)n2)c(OC)cc1N(C)CCN(C)C
Activity (A549 [2]): 37.15% | Activity (A549 [3]): 56.78% | Activity (NCI-H1975 [4]): Active | Activity (A549 [5]): 38.24% | Activity (A549 [7]): 6.07% | Activity (A549 [8]): Dose-dependent effect | Activity (NCI-H1975 [9]): Active | Activity (NCI-H1975 [11]): Active | Activity (A549 [13]): 39.55% | Activity (A549 [14]): 15.28% | Activity (NCI-H1975 [15]): Active | Activity (A549 [16]): 39.81% | Activity (A549 [17]): 44.91% | Activity (NCI-H1975 [18]): Active | Activity (A549 [19]): 22.24% | Activity (NCI-H1975 [20]): Active
